According to ChEMBL document CHEMBL4414601 (J Med Chem, 2019):
pEC50, pIC50, pKd: −log10 of the molar value.

Experiments:
Plasmodium falciparum [1] = experiment: Antiplasmodial activity against […] of Plasmodium falciparum NF54 assessed as reduction in male gametocytes activation preincubated for 48 hrs followed by gametocytes activation and measured after 24 hrs by fluorescence based automated inverted microscopic analysis; format: functional, organism-based
Outline: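 Gametocyte activation was triggered by reduced temperature and ookinete medium containing xanthurenic acid. Male exflagellation centres were detected from a 10-frame video, scoring pixel changes caused by flagellar movement shifting surrounding cells.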

[2] = Binding affinity to zinc finger (CCCH type) protein in Plasmodium falciparum 3D7 blood stage extract incubated for 1 hr by kinobeads based pull down assay; details: read-out: Kd(app)
[3] = Clearance in human liver microsomes at 0.5 uM measured up to 45 mins in presence of NADPH by HPLC-MS/MS analysis; format: ADME, Microsome
[4] = target: T1, Nuclear receptor subfamily 1 group I member 2 (Homo sapiens, UniProt O75469); experiment: Agonist activity at human PXR
T1 sequence (O75469 whole entry): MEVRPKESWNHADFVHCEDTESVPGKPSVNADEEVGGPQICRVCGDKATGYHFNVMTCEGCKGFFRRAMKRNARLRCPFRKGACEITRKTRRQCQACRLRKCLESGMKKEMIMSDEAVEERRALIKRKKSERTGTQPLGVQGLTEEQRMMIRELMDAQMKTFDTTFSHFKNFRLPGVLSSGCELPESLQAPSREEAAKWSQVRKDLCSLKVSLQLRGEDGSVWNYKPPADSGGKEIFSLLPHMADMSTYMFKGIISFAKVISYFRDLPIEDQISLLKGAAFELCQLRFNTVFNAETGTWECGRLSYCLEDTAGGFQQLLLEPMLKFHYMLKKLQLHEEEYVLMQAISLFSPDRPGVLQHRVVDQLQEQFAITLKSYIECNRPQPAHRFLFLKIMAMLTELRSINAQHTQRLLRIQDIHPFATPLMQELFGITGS

[5] = Lipophilicity, LogD of compound by reverse phase HPLC analysis
Plasmodium falciparum [6] = experiment: (§1) Antiplasmodial activity against Plasmodium falciparum 3D7A asexual erythrocytic stage assessed as reduction in [3H]hypoxanthine incorporation preincubated for 48 hrs followed by [3H]hypoxanthine addition and measured after 24 hrs by microbeta scintillation counting method; format: functional, organism-based
[7] = target: T2, Calcium-dependent protein kinase 4 (Plasmodium falciparum (isolate 3D7), UniProt Q8IBS5); experiment: Binding affinity to CDPK4 in Plasmodium falciparum 3D7 blood stage extract incubated for 1 hr by kinobeads based pull down assay; details: read-out: Kd(app)
T2 sequence (Q8IBS5 whole entry): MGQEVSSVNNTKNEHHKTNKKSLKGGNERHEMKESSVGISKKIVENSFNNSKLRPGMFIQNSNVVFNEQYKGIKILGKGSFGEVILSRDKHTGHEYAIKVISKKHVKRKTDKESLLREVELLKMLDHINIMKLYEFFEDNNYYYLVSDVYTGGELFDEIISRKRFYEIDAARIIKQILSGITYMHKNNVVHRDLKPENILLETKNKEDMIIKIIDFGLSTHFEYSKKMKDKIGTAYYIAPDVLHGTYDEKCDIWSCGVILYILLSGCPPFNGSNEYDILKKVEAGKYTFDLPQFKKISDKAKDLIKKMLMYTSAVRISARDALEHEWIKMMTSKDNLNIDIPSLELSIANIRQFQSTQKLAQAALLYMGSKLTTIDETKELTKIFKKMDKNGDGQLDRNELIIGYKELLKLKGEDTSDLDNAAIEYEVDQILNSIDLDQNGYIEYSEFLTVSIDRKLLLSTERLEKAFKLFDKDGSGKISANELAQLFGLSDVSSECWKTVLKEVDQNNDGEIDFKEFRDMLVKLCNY
Outline: (§2)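 Chemoproteomic competition used kinobeads or Sepharose beads derivatized with ligand at 1 mM. Free compound was tested at six concentrations between 0.08 and 20 μM, in two independent experiments. Proteins were SP3-digested, TMT 10-plex labelled and measured by LC-MS/MS. IC50s came from competition curves, and apparent Kd was corrected for protein depletion by the beads.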

[8] = Binding affinity to GSK3 in Plasmodium falciparum 3D7 blood stage extract incubated for 1 hr by kinobeads based pull down assay; details: read-out: Kd(app)
Outline: (§3)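 The free compound competed over six concentrations from 0.08 to 20 μM. Proteins were digested by a modified SP3 protocol, labelled with TMT 10-plex and quantified by LC-MS/MS. Apparent Kd was derived from IC50 corrected for bead depletion. Two independent experiments were run.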

Plasmodium falciparum [9] = experiment: as §1, with “3D7A harboring with PKG T618Q mutant” for “3D7A”, “72” for “48”; format: functional, organism-based
Plasmodium falciparum [10] = experiment: Antiplasmodial activity against Plasmodium falciparum 3D7A erythrocytic stage assessed as reduction in [3H]hypoxanthine incorporation preincubated for 24 hrs followed by [3H]hypoxanthine addition and measured after 24 hrs by microbeta scintillation counting method; format: functional, organism-based
Outline: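 Nine threefold serial dilutions from 5 μM top concentration. Incubated 24 h at 37 °C under 5% CO2/5% O2/90% N2, then 0.2 μCi [3H]-hypoxanthine per well for another 24 h. Cells harvested on glass fibre filters and counted. Data normalized to compound-free parasitized RBCs; IC50 fitted.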

Plasmodium falciparum [11] = experiment: Antiplasmodial activity against […] of Plasmodium falciparum NF54 assessed as reduction in female gametocytes activation preincubated for 48 hrs followed by gametocytes activation and measured after 24 hrs by fluorescence based automated inverted microscopic analysis; format: functional, organism-based
Outline: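 NF54 gametocytes were activated by lowered temperature plus ookinete medium with xanthurenic acid and anti-Pfs25-Cy3 antibody (1/2000 final dilution). Cultures were then kept at 26 °C for 24 h in the dark. Activated females were counted by Cy3 anti-Pfs25 fluorescence, with events gated on size, roundness and fluorescence intensity.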

[12] = Binding affinity to GSK3 in Plasmodium falciparum 3D7 blood stage extract incubated for 1 hr in presence of ATP-competitive kinase inhibitor by kinobeads based pull down assay; details: read-out: Kd(app); outline: as §3
[13] = target: Calcium-dependent protein kinase 1 (Plasmodium falciparum, UniProt P62344); experiment: Binding affinity to CDPK1 in Plasmodium falciparum 3D7 blood stage extract incubated for 1 hr in presence of ATP-competitive kinase inhibitor by kinobeads based pull down assay; details: read-out: Kd(app); outline: as §2
Calcium-dependent protein kinase 1, sequence (P62344 whole entry): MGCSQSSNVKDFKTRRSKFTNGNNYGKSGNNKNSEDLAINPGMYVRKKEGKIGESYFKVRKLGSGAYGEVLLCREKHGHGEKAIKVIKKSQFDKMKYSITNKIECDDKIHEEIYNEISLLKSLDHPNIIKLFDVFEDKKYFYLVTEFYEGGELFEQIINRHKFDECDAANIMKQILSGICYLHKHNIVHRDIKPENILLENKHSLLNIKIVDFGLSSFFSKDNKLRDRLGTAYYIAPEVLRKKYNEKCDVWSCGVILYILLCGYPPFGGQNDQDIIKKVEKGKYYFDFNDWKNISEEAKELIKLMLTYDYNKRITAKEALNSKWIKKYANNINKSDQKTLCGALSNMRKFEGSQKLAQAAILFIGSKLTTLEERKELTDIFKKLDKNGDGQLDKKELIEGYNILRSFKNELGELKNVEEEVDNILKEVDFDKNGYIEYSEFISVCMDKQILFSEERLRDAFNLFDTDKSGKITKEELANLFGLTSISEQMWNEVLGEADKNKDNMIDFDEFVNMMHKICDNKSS

[14] = target: Voltage-dependent L-type calcium channel subunit alpha-1C (Homo sapiens, UniProt Q13936); experiment: Inhibition of human L-type CaV1.2
Voltage-dependent L-type calcium channel subunit alpha-1C, sequence (Q13936 whole entry): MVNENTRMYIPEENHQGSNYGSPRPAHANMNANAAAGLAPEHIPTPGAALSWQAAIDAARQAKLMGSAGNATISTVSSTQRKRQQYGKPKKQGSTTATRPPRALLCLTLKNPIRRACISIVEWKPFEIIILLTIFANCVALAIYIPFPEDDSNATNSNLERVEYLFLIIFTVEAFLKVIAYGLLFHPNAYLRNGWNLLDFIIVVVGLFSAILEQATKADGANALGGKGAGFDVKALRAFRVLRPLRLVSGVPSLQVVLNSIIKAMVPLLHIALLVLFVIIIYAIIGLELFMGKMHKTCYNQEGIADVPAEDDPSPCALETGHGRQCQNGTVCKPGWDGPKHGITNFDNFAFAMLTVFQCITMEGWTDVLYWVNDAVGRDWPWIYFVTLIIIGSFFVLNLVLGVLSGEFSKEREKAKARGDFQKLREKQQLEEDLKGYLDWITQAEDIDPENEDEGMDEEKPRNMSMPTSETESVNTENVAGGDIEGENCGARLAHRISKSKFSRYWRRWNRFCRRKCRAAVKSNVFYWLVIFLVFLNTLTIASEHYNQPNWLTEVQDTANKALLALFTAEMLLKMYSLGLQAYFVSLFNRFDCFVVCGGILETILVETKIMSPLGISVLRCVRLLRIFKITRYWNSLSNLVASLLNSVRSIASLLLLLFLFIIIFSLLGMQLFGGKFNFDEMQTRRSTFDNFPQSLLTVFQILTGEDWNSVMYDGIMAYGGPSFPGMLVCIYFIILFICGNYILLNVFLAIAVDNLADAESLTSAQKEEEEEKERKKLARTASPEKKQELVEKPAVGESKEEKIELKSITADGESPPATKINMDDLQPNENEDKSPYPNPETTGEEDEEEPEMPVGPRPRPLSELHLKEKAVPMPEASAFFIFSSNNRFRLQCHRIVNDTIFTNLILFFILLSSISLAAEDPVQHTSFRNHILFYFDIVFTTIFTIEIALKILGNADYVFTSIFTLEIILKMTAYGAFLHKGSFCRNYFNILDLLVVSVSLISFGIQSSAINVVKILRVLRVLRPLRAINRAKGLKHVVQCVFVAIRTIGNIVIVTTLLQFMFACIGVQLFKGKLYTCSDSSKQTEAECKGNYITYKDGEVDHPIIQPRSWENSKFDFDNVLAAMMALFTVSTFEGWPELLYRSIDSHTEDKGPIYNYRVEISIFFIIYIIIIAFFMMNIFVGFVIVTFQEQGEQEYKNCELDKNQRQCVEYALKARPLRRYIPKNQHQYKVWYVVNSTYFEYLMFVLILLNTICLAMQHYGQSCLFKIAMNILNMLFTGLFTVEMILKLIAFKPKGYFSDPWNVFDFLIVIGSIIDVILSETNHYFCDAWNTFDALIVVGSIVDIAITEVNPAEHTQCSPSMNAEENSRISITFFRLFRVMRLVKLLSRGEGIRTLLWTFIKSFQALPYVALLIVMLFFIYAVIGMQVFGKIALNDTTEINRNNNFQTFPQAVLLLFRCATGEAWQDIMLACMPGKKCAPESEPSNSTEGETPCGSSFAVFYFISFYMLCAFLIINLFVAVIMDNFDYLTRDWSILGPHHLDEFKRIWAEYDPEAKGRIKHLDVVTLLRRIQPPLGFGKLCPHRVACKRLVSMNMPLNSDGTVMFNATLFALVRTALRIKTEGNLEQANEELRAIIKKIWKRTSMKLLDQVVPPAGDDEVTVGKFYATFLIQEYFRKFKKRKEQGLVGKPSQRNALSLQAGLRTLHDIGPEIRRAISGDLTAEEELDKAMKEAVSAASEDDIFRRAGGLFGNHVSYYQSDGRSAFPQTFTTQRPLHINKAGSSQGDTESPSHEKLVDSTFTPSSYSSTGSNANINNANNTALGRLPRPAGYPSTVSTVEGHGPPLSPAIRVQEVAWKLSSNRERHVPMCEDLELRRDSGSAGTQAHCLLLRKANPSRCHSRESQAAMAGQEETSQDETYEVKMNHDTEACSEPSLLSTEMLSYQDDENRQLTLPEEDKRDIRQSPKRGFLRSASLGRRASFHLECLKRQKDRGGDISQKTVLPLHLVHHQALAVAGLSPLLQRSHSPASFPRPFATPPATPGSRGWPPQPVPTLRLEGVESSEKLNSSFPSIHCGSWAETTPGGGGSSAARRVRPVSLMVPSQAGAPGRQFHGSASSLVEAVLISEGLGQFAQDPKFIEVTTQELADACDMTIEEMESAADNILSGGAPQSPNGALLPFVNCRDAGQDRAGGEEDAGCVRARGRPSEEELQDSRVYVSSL

Structure (SMILES): Cc1cc(Nc2nccc(-c3sc(C4CCNCC4)nc3-c3ccc(F)cc3)n2)ccn1
- pEC50 (Plasmodium falciparum [1]): 6.52
- pKd [2]: 5.41
- CLH [3]: 0.96 mL/min/g
- pEC50 [4]: < 4.30
- chromatographic logD [5]: 2.54
- pEC50 (Plasmodium falciparum [6]): 6.89
- pKd [7]: 7.30
- pKd [8]: 7.05
- pEC50 (Plasmodium falciparum [9]): 6.92
- pEC50 (Plasmodium falciparum [10]): 6.80
- pEC50 (Plasmodium falciparum [11]): 6.40
- pKd [12]: 7.05
- pKd [13]: 7.30
- pIC50 [14]: < 4.52
